Assay results of several laboratories.
Each line is one published result; the experiments were not run side by side.
Target: Voltage-gated inwardly rectifying potassium channel KCNH2 (KCNH2, Homo sapiens, UniProt Q12809)

| SMILES | test | test system | conditions | endpoint | result |
| --- | --- | --- | --- | --- | --- |
| CCN(CC)CCNC(=O)C1CCN(c2ccc3nnc(-c4cccc(C)c4)n3n2)CC1 | ion current, inhibitor, patch clamp | HEK293 | 10 µM | inhibition | 58% |
| CCc1cc(O)ccc1-c1ccc2c(-c3nc4c([nH]3)CN(C(C)C)[C@H](C(=O)N3CC(N(C)C)C3)C4)n[nH]c2c1 | ion current, inhibitor |  | 13 µM | inhibition | < 5% |
| O=C(Cc1ccc(F)c(CF)c1)N1CCN(c2ccc3nncn3n2)CC1 | ligand displacement, radioligand |  | 30 µM | inhibition | 23% |
| CNC(=O)[C@@]12C[C@@H]1[C@@H](n1cnc3c(NCCc4ccc(OC)c(OC)c4)nc(C#Cc4ccc(Cl)s4)nc31)[C@H](O)[C@@H]2O | ion current, inhibitor |  | 10 µM | inhibition | > 50% |
| N=c1n(CCN2CCCCC2)c2ccccc2n1CC(O)c1cccc(Br)c1 (centres unmarked) | ion current, inhibitor, patch clamp | HEK293 | 10 µM | inhibition | 99% |
| Cc1nc2cnc(N)c(C#Cc3cncc(C(=O)Nc4ccc(CN5CCN(C)CC5)c(C(F)(F)F)c4)c3)c2nc1C | ion current, inhibitor |  |  | IC50 | 2.4 µM |
| CNC(=O)[C@@]12C[C@@H]1[C@@H](n1cnc3c(NCCc4ccc(O)c(OC)c4)nc(C#Cc4ccc(Br)s4)nc31)[C@H](O)[C@@H]2O | ion current, inhibitor |  | 10 µM | inhibition | > 50% |
| Ic1cccc2cnccc12 | ligand displacement, radioligand |  | 10 µM | inhibition | 31% |
| CCN(Cc1ccccc1C(F)(F)F)C(=O)C1CCN(S(=O)(=O)c2ccc3[nH]ncc3c2)CC1 | ligand displacement, radioligand |  | 10 µM | inhibition | 18% |
| COc1ncc(C)c(-c2ccc3c(c2)[nH]c(=O)c2cnn([C@H]4CCOC4)c23)c1C | ion current, inhibitor |  |  | IC50 | 4 µM |
| O=C(Cc1ccc(F)c(C(F)F)c1)N1CCN(c2ccc3nncn3n2)CC1 | ligand displacement, radioligand |  | 30 µM | inhibition | 38% |
